The source of these data is ChEMBL document CHEMBL3526116, “Toxicological evaluation of acyl glucuronides of nonsteroidal anti-inflammatory drugs using human embryonic kidney 293 cells stably expressing human UDP-glucuronosyltransferase and human hepatocytes” (Drug Metab Dispos, 2011).

Data set [1] relates to Hepatocyte. Briefly: Drug level in human hepatocytes assessed per 2 x 10^5 cells treated with diclofenac at 0.1 mM measured at 6 hrs by LC-MS/MS analysis in presence of acyl glucuronidation inhibitor (-)-borneol. The class given is ADME, cell-based. Particulars: 100 µM.
The test system of data set [2] is Hepatocyte. Nature of the data set: Drug level in human hepatocytes assessed per 2 x 10^5 cells treated with diclofenac at 0.1 mM measured at 6 hrs by LC-MS/MS analysis in absence of acyl glucuronidation inhibitor (-)-borneol. The class given is ADME, cell-based. The settings on record: 100 µM.
The nature of data set [3]: Drug level in cell culture medium treated with diclofenac at 0.1 mM measured at 6 hrs by LC-MS/MS analysis in presence of acyl glucuronidation inhibitor (-)-borneol. It is filed as physicochemical. The settings on record: 100 µM.
The target of data set [4] is T1, UDP-glucuronosyltransferase 1A3 (Homo sapiens, UniProt P35503).
T1 sequence (P35503 whole entry): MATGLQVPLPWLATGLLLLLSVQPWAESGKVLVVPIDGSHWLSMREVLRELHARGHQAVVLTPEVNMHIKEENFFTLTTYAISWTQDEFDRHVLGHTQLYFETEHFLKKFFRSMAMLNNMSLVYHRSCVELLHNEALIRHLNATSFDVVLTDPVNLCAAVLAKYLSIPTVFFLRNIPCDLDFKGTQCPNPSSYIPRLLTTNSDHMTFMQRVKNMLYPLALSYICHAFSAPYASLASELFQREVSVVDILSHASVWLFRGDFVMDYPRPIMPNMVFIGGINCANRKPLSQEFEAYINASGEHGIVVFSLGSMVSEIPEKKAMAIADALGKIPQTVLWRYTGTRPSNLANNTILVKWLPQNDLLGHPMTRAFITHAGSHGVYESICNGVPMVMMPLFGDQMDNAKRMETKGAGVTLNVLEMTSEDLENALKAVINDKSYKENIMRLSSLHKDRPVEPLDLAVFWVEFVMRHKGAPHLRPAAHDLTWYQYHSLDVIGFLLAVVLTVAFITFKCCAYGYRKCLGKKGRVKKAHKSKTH
Nature of the data set: Activity of human UGT1A3 expressed in HEK293 cells assessed as enzyme-mediated compound formation in cell culture medium treated with diclofenac at 0.1 mM measured at 6 to 24 hrs by LC-MS/MS analysis. The class given is ADME, cell-based. The settings on record: hek293, 100 µM. An outline of the steps: (§1)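 HEK293 stably expressing human UGT1A3 (G418-selected), 2 x 10^5 cells/well in 1 mL DMEM with 0.5% FBS, exposed immediately to drug for 6, 12 or 24 h; DMSO ≤0.1% final. Cells and medium separated by centrifugation, cell fraction resuspended in PBS; aliquots mixed 1:1 with methanol/acetic acid (100:1), spun, supernatant analysed by LC-MS/MS. Triplicate determinations, mean ± SD.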

Data set [5] is described as follows: Drug level in cell culture medium treated with diclofenac at 0.1 mM measured at 6 hrs by LC-MS/MS analysis in absence of acyl glucuronidation inhibitor (-)-borneol. The class given is physicochemical. Particulars: 100 µM.
Data set [6] concerns the target T1, UDP-glucuronosyltransferase 1A3. Briefly: Activity of human UGT1A3 expressed in HEK293 cells assessed as enzyme-mediated compound formation per 2 x 10^5 cells treated with diclofenac at 0.1 mM measured at 24 hrs by LC-MS/MS analysis. The class given is ADME, cell-based. Particulars: hek293, 24 h, 100 µM. Put shortly:
as §1

For data set [7] the target is unchanged. Briefly: Activity of human UGT1A3 expressed in HEK293 cells assessed as enzyme-mediated compound formation in cell culture medium treated with diclofenac at 0.1 mM by LC-MS/MS analysis. The class given is ADME, cell-based. The settings on record: hek293, 100 µM, TDE = time-dependent effect. An outline of the steps:
as §1

Data set [8] relates to Hepatocyte. Briefly: Drug level in human hepatocytes assessed per 2 x 10^5 cells treated with ketoprofen at 1 mM measured at 6 hrs by LC-MS/MS analysis in presence of acyl glucuronidation inhibitor (-)-borneol. The class given is ADME, cell-based. The settings on record: 1000 µM.
Data set [9] concerns Hepatocyte. Nature of the data set: Drug level in human hepatocytes assessed per 2 x 10^5 cells treated with ketoprofen at 1 mM measured at 6 hrs by LC-MS/MS analysis in absence of acyl glucuronidation inhibitor (-)-borneol. It is filed as ADME, cell-based. Particulars: 1000 µM.
Data set [10] has as its target T1, UDP-glucuronosyltransferase 1A3. Nature of the data set: Activity of human UGT1A3 expressed in HEK293 cells assessed as enzyme-mediated compound formation in cell culture medium treated with ketoprofen at 1 mM measured at 6 to 24 hrs by LC-MS/MS analysis. The class given is ADME, cell-based. Particulars: hek293, 1000 µM. An outline of the steps: as §1
Data set [11] can be described thus: Drug level in cell culture medium treated with ketoprofen at 1 mM measured at 6 hrs by LC-MS/MS analysis in presence of acyl glucuronidation inhibitor (-)-borneol. It is filed as physicochemical. Particulars: 1000 µM.
Data set [12] addresses T1, UDP-glucuronosyltransferase 1A3. Briefly: Activity of human UGT1A3 expressed in HEK293 cells assessed as enzyme-mediated compound formation in cell culture medium treated with ketoprofen at 1 mM by LC-MS/MS analysis. The class given is ADME, cell-based. Particulars: hek293, 1000 µM, TDE = time-dependent effect. Put shortly: as §1
Data set [13] can be described thus: Drug level in cell culture medium treated with ketoprofen at 1 mM measured at 6 hrs by LC-MS/MS analysis in absence of acyl glucuronidation inhibitor (-)-borneol. It is filed as physicochemical. The settings on record: 1000 µM.
Data set [14] relates to Nucleic Acid. Nature of the data set: Ratio of drug level in human hepatocytes to HEK293 cells expressing UGT1A3 treated with ketoprofen at 1 mM. The class given is ADME, cell-based, Hepatocyte. The settings on record: 1000 µM. An outline of the steps: (§2)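 Acyl glucuronide in cell fraction (pmol/2 x 10^5 cells) by LC-MS/MS after 6 h exposure in human hepatocytes without (-)-borneol, set against HEK/UGT1A3 cells (2 x 10^5 cells/well, DMEM with 0.5% FBS) exposed to the same drug level; cells pelleted at 3000 x g, resuspended in PBS, extracted with methanol/acetic acid.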

For data set [15], the target named is T1, UDP-glucuronosyltransferase 1A3. Nature of the data set: Activity of human UGT1A3 expressed in HEK293 cells assessed as enzyme-mediated compound formation per 2 x 10^5 cells treated with ketoprofen at 1 mM measured at 24 hrs by LC-MS/MS analysis. It is filed as ADME, cell-based. The settings on record: hek293, 24 h, 1000 µM. Put shortly: as §1
A short description of data set [16]: Drug level in cell culture medium treated with naproxen at 1 mM measured at 6 hrs by LC-MS/MS analysis in presence of acyl glucuronidation inhibitor (-)-borneol. Particulars: 1000 µM. It is filed as physicochemical.
Data set [17] deals with T1, UDP-glucuronosyltransferase 1A3. Briefly: Activity of human UGT1A3 expressed in HEK293 cells assessed as enzyme-mediated compound formation in cell culture medium treated with naproxen at 1 mM measured at 6 to 24 hrs by LC-MS/MS analysis. It is filed as ADME, cell-based. Particulars: hek293, 1000 µM. An outline of the steps: as §1
Data set [18] is described as follows: Drug level in cell culture medium treated with naproxen at 1 mM measured at 6 hrs by LC-MS/MS analysis in absence of acyl glucuronidation inhibitor (-)-borneol. The class given is physicochemical. The settings on record: 1000 µM.
Data set [19] has as its system Hepatocyte. Nature of the data set: Drug level in human hepatocytes assessed per 2 x 10^5 cells treated with naproxen at 1 mM measured at 6 hrs by LC-MS/MS analysis in presence of acyl glucuronidation inhibitor (-)-borneol. Particulars: 1000 µM. It is filed as ADME, cell-based.
In data set [20] the target is T1, UDP-glucuronosyltransferase 1A3. Nature of the data set: Activity of human UGT1A3 expressed in HEK293 cells assessed as enzyme-mediated compound formation per 2 x 10^5 cells treated with naproxen at 1 mM measured at 24 hrs by LC-MS/MS analysis. The class given is ADME, cell-based. Particulars: hek293, 24 h, 1000 µM. Put shortly: as §1
Data set [21] has as its system Hepatocyte. Nature of the data set: Drug level in human hepatocytes assessed per 2 x 10^5 cells treated with naproxen at 1 mM measured at 6 hrs by LC-MS/MS analysis in absence of acyl glucuronidation inhibitor (-)-borneol. It is filed as ADME, cell-based. The settings on record: 1000 µM.
Data set [22] addresses T1, UDP-glucuronosyltransferase 1A3. Nature of the data set: Activity of human UGT1A3 expressed in HEK293 cells assessed as enzyme-mediated compound formation in cell culture medium treated with naproxen at 1 mM by LC-MS/MS analysis. The class given is ADME, cell-based. Particulars: hek293, 1000 µM, TDE = time-dependent effect. Put shortly: as §1
Data set [23] has as its system Nucleic Acid. Nature of the data set: Ratio of drug level in human hepatocytes to HEK293 cells expressing UGT1A3 treated with naproxen at 1 mM. The class given is ADME, cell-based, Hepatocyte. The settings on record: 1000 µM. Put shortly: as §2

`O=C(Cc1ccccc1Nc1c(Cl)cccc1Cl)O[C@@H]1O[C@H](C(=O)O)[C@@H](O)[C@H](O)[C@H]1O`: the Drug metabolism with Hepatocyte [1] stood at 15.1 pmol; in the data set on Hepatocyte [2], 59.6 pmol; in data set [3], 610.5 pmol/mL; in data set [4] it was 104 pmol/mL; in data set [5], 2816.1 pmol/mL; in data set [6] it was 3.8 pmol. Further, the Drug metabolism entry in data set [7] was “tde”.
Consider `CC(C(=O)O[C@@H]1O[C@H](C(=O)O)[C@@H](O)[C@H](O)[C@H]1O)c1cccc(C(=O)c2ccccc2)c1` (stereo partly drawn), for which the Drug metabolism is 1.7 pmol with Hepatocyte [8]; 6.8 pmol with Hepatocyte [9]; 6.3 pmol/mL in data set [10]; 54.9 pmol/mL in data set [11]; “tde” in data set [12]; 436.8 pmol/mL in data set [13]. Besides, the Drug metabolism in data set [15] is on record as 0.2 pmol. Moreover, the Ratio in the data set on Nucleic Acid [14] came out at 6.
Regarding `COc1ccc2cc([C@H](C)C(=O)O[C@@H]3O[C@H](C(=O)O)[C@@H](O)[C@H](O)[C@H]3O)ccc2c1`, the Drug metabolism in data set [16] stood at 393.7 pmol/mL; in data set [17] it was 137 pmol/mL; in data set [18], 1323.9 pmol/mL; with Hepatocyte [19] it was 10.3 pmol; in data set [20], 4.5 pmol; with Hepatocyte [21], 33.6 pmol. Further, in data set [22], the Drug metabolism result was “tde”. In addition, in the data set with Nucleic Acid [23], the Ratio amounted to 6.
